Reference: ChEMBL document CHEMBL3612027, “Substrate-guided optimization of the syringolins yields potent proteasome inhibitors with activity against leukemia cell lines” (Bioorg Med Chem, 2015)

Tests used:
NCI-H322M = assay: Cytotoxicity against human NCI-H322M cells assessed as cell growth at 10 uM after 48 hrs relative to control; type: functional; conditions: read-out: Activity
In short: (§1)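 Run at the National Cancer Institute as a single-dose screen across its 60-cell-line cancer panel. Compound was tested at 10 micromolar, and growth was expressed as a percentage of negative-control cultures.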

NCI-H522 = assay: Cytotoxicity against human NCI-H522 cells assessed as cell growth at 10 uM after 48 hrs relative to control; type: functional; conditions: NCI-H522, 48 h, read-out: Activity; in short: as §1
K562 [1] = assay: Cytotoxicity against human K562 cells assessed as cell growth at 10 uM after 48 hrs relative to control; type: functional; conditions: K562, 48 h, read-out: Activity; in short: as §1
OVCAR-5 = assay: Cytotoxicity against human OVCAR5 cells assessed as cell growth at 10 uM after 48 hrs relative to control; type: functional; conditions: OVCAR-5, 48 h, read-out: Activity; in short: as §1
CAKI-1 = assay: Cytotoxicity against human Caki1 cells assessed as cell growth at 10 uM after 48 hrs relative to control; type: functional; conditions: CAKI-1, 48 h, read-out: Activity; in short: as §1
K562 [2] = assay: Cytotoxicity against human K562 cells after 48 hrs; type: functional; conditions: K562, 48 h
CCRF-CEM = assay: Cytotoxicity against human CCRF-CEM cells assessed as cell growth at 10 uM after 48 hrs relative to control; type: functional; conditions: read-out: Activity; in short: as §1
[3] = target: T1, Proteasome Macropain subunit MB1 (Homo sapiens, UniProt P28074); assay: Inhibition of human 20S proteasome beta5 subunit using Suc-LLVY-AMC as substrate by fluorescence assay
T1 sequence (P28074 whole entry): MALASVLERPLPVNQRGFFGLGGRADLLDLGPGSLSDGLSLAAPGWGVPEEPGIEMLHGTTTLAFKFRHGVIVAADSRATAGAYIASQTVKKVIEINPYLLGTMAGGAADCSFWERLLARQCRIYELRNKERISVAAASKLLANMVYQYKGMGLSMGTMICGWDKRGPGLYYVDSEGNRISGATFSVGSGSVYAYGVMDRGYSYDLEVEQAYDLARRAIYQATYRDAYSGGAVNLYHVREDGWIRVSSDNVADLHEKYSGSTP

NCI/ADR-RES = assay: Cytotoxicity against human NCI/ADR-RES cells assessed as cell growth at 10 uM after 48 hrs relative to control; type: functional; conditions: read-out: Activity; in short: as §1
HCC 2998 = assay: Cytotoxicity against human HCC2998 cells assessed as cell growth at 10 uM after 48 hrs relative to control; type: functional; conditions: HCC 2998, 48 h, read-out: Activity; in short: as §1
MOLT-4 = assay: Cytotoxicity against human MOLT4 cells after 48 hrs; type: functional; conditions: MOLT-4, 48 h
MDA-MB-231 = assay: Cytotoxicity against human MDA-MB-231 cells assessed as cell growth at 10 uM after 48 hrs relative to control; type: functional; conditions: MDA-MB-231, 48 h, read-out: Activity; in short: as §1
SK-MEL-2 = assay: Cytotoxicity against human SK-MEL-2 cells assessed as cell growth at 10 uM after 48 hrs relative to control; type: functional; conditions: SK-MEL-2, 48 h, read-out: Activity; in short: as §1
[4] = Cytotoxicity against human Hs578T cells assessed as cell growth at 10 uM after 48 hrs relative to control; type: functional; conditions: Hs-578T, read-out: Activity; in short: as §1
U-251 = assay: Cytotoxicity against human U251 cells assessed as cell growth at 10 uM after 48 hrs relative to control; type: functional; conditions: U-251, 48 h, read-out: Activity
In short: (§2)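 Submitted to the National Cancer Institute for a single-dose screen at 10 micromolar against 60 cancer cell lines. Growth is expressed relative to negative-control cultures.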

A549 = assay: Cytotoxicity against human A549 cells assessed as cell growth at 10 uM after 48 hrs relative to control; type: functional; conditions: A549, 48 h, read-out: Activity; in short: as §1
M14 = assay: Cytotoxicity against human M14 cells assessed as cell growth at 10 uM after 48 hrs relative to control; type: functional; conditions: M14, 48 h, read-out: Activity; in short: as §1
Malme-3M = assay: Cytotoxicity against human MALME-3M cells assessed as cell growth at 10 uM after 48 hrs relative to control; type: functional; conditions: read-out: Activity; in short: as §1
MCF7 = assay: Cytotoxicity against human MCF7 cells assessed as cell growth at 10 uM after 48 hrs relative to control; type: functional; conditions: MCF7, 48 h, read-out: Activity; in short: as §1
OVCAR-3 = assay: Cytotoxicity against human OVCAR3 cells assessed as cell growth at 10 uM after 48 hrs relative to control; type: functional; conditions: OVCAR-3, 48 h, read-out: Activity; in short: as §1
DU-145 = assay: Cytotoxicity against human DU145 cells assessed as cell growth at 10 uM after 48 hrs relative to control; type: functional; conditions: DU-145, 48 h, read-out: Activity; in short: as §1
MDA-MB-468 = assay: Cytotoxicity against human MDA-MB-468 cells assessed as cell growth at 10 uM after 48 hrs relative to control; type: functional; conditions: MDA-MB-468, 48 h, read-out: Activity; in short: as §1
SW-620 = assay: Cytotoxicity against human SW620 cells assessed as cell growth at 10 uM after 48 hrs relative to control; type: functional; conditions: SW-620, 48 h, read-out: Activity; in short: as §2
UACC-62 = assay: Cytotoxicity against human UACC62 cells assessed as cell growth at 10 uM after 48 hrs relative to control; type: functional; conditions: UACC-62, 48 h, read-out: Activity; in short: as §2
UO-31 = assay: Cytotoxicity against human UO31 cells assessed as cell growth at 10 uM after 48 hrs relative to control; type: functional; conditions: UO-31, 48 h, read-out: Activity; in short: as §2
RPMI-8226 = assay: Cytotoxicity against human RPMI8226 cells assessed as cell growth at 10 uM after 48 hrs relative to control; type: functional; conditions: RPMI-8226, 48 h, read-out: Activity; in short: as §1
LOX IMVI = assay: Cytotoxicity against human LOXIMVI cells assessed as cell growth at 10 uM after 48 hrs relative to control; type: functional; conditions: read-out: Activity; in short: as §1
HL-60 = assay: Cytotoxicity against human HL60 cells after 48 hrs; type: functional; conditions: HL-60, 48 h
UACC-257 = assay: Cytotoxicity against human UACC257 cells assessed as cell growth at 10 uM after 48 hrs relative to control; type: functional; conditions: UACC-257, 48 h, read-out: Activity; in short: as §2
HCT-116 = assay: Cytotoxicity against human HCT116 cells assessed as cell growth at 10 uM after 48 hrs relative to control; type: functional; conditions: HCT-116, 48 h, read-out: Activity; in short: as §1
SF-268 = assay: Cytotoxicity against human SF268 cells assessed as cell growth at 10 uM after 48 hrs relative to control; type: functional; conditions: SF-268, 48 h, read-out: Activity; in short: as §1
PC-3 = assay: Cytotoxicity against human PC3 cells assessed as cell growth at 10 uM after 48 hrs relative to control; type: functional; conditions: PC-3, 48 h, read-out: Activity; in short: as §1
SNB-19 = assay: Cytotoxicity against human SNB19 cells assessed as cell growth at 10 uM after 48 hrs relative to control; type: functional; conditions: SNB-19, 48 h, read-out: Activity; in short: as §2
TK-10 = assay: Cytotoxicity against human TK10 cells assessed as cell growth at 10 uM after 48 hrs relative to control; type: functional; conditions: TK-10, 48 h, read-out: Activity; in short: as §2
NCI-H23 = assay: Cytotoxicity against human NCI-H23 cells assessed as cell growth at 10 uM after 48 hrs relative to control; type: functional; conditions: NCI-H23, 48 h, read-out: Activity; in short: as §1

COC(=O)[C@@H](NC(=O)N[C@@H](Cc1ccccc1)C(=O)N[C@H]1CCCCNC(=O)/C=C/[C@H](Cc2c[nH]c3ccccc23)NC1=O)C(C)C
growth at 10 µM (NCI-H322M): 99.4% | growth at 10 µM (NCI-H522): -0.14% | growth at 10 µM (K562 [1]): 82.1% | growth at 10 µM (OVCAR-5): 113% | growth at 10 µM (CAKI-1): 106% | GI50 (K562 [2]): 2940 nM | growth at 10 µM (CCRF-CEM): 58.2% | Ki [3]: 385 nM | growth at 10 µM (NCI/ADR-RES): 99.1% | growth at 10 µM (HCC 2998): 91.8% | GI50 (MOLT-4): 599 nM | growth at 10 µM (MDA-MB-231): 79.1% | growth at 10 µM (SK-MEL-2): 22.3% | growth at 10 µM [4]: 58.2% | growth at 10 µM (U-251): 63.9% | growth at 10 µM (A549): 95.5% | growth at 10 µM (M14): 101% | growth at 10 µM (Malme-3M): 94% | growth at 10 µM (MCF7): 40.3% | growth at 10 µM (OVCAR-3): 15.7% | growth at 10 µM (DU-145): 95.1% | growth at 10 µM (MDA-MB-468): 18% | growth at 10 µM (SW-620): 87.7% | growth at 10 µM (UACC-62): 79.3% | growth at 10 µM (UO-31): 84% | growth at 10 µM (RPMI-8226): 21.2% | growth at 10 µM (LOX IMVI): 64.7% | GI50 (HL-60): 1290 nM | growth at 10 µM (UACC-257): 87.1% | growth at 10 µM (HCT-116): 76.4% | growth at 10 µM (SF-268): 78.8% | growth at 10 µM (PC-3): 103% | growth at 10 µM (SNB-19): 51.2% | growth at 10 µM (TK-10): 101% | growth at 10 µM (NCI-H23): 78.1%
